ChEMBL document CHEMBL4219109, “Design, synthesis and biological evaluation of novel hydroxamic acid based histone deacetylase 6 selective inhibitors bearing phenylpyrazol scaffold as surface recognition motif” (Bioorg Med Chem, 2018)

Legend:
Histone deacetylase = experiment: Inhibition of HDAC in human HeLa nuclear extract using Boc-Lys-(Ac)-AMC as substrate preincubated for 15 mins followed by substrate addition measured after 60 mins by fluorescence assay; assay type: protein assay
Histone deacetylase 1 = Histone deacetylase 1 (Homo sapiens, UniProt Q13547); experiment: Inhibition of full length recombinant human C-terminal FLAG/His-tagged HDAC1 expressed in baculovirus infected sf9 cells using Boc-Lys-(Ac)-AMC as substrate preincubated for 15 mins followed by substrate addition measured after 60 mins by fluorescence assay
Histone deacetylase 2 = Histone deacetylase 2 (Homo sapiens, UniProt Q92769); experiment: Inhibition of full length recombinant human C-terminal His-tagged HDAC2 expressed in baculovirus infected sf9 cells using Boc-Lys-(Ac)-AMC as substrate preincubated for 15 mins followed by substrate addition measured after 60 mins by fluorescence assay
[1] = biological target: Histone deacetylase 3/Nuclear receptor corepressor 2 (HDAC3/NCoR2) (Homo sapiens, UniProt O15379); experiment: Inhibition of full length recombinant human C-terminal His-tagged HDAC3/N-terminal GST-tagged NCOR2 (395 to 489 residues) expressed in baculovirus infected sf9 cells using Boc-Lys-(Ac)-AMC as substrate preincubated for 15 mins followed by substrate addition measured after 60 mins by fluorescence assay
[2] = biological target: T1, Protein deacetylase HDAC6 (Homo sapiens, UniProt Q9UBN7); experiment: Inhibition of full length recombinant human N-terminal GST-tagged HDAC6 expressed in baculovirus infected sf9 cells using Boc-Lys-(Ac)-AMC as substrate preincubated for 15 mins followed by substrate addition measured after 60 mins by fluorescence assay
T1 sequence (Q9UBN7 whole entry): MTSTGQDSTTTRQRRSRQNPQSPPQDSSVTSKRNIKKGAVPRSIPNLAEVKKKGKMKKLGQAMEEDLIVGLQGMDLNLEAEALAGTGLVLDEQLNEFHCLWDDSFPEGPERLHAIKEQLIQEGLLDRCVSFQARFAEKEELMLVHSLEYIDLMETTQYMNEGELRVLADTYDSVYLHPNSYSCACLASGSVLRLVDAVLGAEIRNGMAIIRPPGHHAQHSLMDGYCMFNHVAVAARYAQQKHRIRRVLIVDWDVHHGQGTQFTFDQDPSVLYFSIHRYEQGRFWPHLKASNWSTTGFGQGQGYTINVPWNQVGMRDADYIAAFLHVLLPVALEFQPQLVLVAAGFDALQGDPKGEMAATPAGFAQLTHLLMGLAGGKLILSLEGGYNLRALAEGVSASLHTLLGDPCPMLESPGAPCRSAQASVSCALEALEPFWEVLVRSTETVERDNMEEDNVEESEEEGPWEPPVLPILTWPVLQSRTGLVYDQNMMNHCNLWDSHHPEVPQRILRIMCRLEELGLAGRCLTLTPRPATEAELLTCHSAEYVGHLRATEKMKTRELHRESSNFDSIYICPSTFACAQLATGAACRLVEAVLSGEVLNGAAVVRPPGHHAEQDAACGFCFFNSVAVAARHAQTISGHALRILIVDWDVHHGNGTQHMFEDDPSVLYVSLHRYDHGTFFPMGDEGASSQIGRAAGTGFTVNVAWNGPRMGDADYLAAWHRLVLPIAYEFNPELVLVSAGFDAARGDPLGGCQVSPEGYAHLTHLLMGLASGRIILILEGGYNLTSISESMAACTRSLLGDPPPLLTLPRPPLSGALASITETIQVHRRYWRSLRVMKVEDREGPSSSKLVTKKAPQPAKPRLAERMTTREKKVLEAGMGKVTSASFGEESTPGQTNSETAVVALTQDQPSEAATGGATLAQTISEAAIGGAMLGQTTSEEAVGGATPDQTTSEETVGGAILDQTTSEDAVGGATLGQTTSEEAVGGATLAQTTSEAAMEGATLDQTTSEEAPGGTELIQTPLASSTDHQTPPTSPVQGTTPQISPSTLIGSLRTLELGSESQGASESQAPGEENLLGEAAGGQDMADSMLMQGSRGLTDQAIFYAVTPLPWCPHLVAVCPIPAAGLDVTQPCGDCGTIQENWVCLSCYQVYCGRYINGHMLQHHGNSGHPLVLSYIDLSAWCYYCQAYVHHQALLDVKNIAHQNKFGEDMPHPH

Histone deacetylase 8 = biological target: T2, Histone deacetylase 8 (Homo sapiens, UniProt Q9BY41); experiment: Inhibition of full length recombinant human C-terminal His-tagged HDAC8 expressed in baculovirus infected sf9 cells using Boc-Lys-(TFA)-AMC as substrate preincubated for 15 mins followed by substrate addition measured after 60 mins by fluorescence assay
T2 sequence (Q9BY41 whole entry): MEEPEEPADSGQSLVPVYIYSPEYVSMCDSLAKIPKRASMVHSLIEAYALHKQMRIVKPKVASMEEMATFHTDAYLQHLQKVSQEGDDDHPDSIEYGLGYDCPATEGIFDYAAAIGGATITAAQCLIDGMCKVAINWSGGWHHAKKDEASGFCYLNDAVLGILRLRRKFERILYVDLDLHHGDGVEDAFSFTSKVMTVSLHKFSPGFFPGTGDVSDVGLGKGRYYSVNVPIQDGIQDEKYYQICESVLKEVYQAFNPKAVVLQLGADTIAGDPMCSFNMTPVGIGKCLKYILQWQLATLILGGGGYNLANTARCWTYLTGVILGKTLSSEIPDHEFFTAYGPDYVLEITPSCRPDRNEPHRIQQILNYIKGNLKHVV

A549 = experiment: Antiproliferative activity against human A549 cells after 96 hrs by MTT assay; assay type: functional
Procedure, shortened: (§1)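 Cells from Shanghai Cell Bank; A549 grown in high-glucose DMEM and HepG2 in MEM, both with 10% FBS plus penicillin/streptomycin, at 37°C in 5% CO₂. Seeded at 1.5-3.5×10⁴ cells/well for 24 h, then given graded compound concentrations for 96 h. MTT solution (2 mg/mL) added for 4 h, formazan dissolved in DMSO, A570 read. Growth expressed as treated/untreated cell number ratio.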

HepG2 = experiment: Antiproliferative activity against human HepG2 cells after 96 hrs by MTT assay; assay type: functional; procedure, shortened: as §1

Chain of Histone deacetylase 3/Nuclear receptor corepressor 2 (HDAC3/NCoR2) (O15379 whole entry, the tested form may be a part): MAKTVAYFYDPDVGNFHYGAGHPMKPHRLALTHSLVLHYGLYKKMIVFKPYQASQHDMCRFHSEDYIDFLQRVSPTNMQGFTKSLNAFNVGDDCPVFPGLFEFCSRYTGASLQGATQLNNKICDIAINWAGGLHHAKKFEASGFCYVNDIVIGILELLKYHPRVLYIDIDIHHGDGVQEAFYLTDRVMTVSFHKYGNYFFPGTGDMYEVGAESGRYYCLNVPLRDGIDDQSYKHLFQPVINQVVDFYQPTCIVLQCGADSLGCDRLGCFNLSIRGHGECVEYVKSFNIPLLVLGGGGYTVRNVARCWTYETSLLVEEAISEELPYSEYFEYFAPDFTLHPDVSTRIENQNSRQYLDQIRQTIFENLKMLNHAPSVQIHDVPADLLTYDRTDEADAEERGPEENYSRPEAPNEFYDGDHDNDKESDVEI
Chain of Histone deacetylase 3/Nuclear receptor corepressor 2 (HDAC3/NCoR2) (Q9Y618 whole entry, further chain, the tested form may be a part): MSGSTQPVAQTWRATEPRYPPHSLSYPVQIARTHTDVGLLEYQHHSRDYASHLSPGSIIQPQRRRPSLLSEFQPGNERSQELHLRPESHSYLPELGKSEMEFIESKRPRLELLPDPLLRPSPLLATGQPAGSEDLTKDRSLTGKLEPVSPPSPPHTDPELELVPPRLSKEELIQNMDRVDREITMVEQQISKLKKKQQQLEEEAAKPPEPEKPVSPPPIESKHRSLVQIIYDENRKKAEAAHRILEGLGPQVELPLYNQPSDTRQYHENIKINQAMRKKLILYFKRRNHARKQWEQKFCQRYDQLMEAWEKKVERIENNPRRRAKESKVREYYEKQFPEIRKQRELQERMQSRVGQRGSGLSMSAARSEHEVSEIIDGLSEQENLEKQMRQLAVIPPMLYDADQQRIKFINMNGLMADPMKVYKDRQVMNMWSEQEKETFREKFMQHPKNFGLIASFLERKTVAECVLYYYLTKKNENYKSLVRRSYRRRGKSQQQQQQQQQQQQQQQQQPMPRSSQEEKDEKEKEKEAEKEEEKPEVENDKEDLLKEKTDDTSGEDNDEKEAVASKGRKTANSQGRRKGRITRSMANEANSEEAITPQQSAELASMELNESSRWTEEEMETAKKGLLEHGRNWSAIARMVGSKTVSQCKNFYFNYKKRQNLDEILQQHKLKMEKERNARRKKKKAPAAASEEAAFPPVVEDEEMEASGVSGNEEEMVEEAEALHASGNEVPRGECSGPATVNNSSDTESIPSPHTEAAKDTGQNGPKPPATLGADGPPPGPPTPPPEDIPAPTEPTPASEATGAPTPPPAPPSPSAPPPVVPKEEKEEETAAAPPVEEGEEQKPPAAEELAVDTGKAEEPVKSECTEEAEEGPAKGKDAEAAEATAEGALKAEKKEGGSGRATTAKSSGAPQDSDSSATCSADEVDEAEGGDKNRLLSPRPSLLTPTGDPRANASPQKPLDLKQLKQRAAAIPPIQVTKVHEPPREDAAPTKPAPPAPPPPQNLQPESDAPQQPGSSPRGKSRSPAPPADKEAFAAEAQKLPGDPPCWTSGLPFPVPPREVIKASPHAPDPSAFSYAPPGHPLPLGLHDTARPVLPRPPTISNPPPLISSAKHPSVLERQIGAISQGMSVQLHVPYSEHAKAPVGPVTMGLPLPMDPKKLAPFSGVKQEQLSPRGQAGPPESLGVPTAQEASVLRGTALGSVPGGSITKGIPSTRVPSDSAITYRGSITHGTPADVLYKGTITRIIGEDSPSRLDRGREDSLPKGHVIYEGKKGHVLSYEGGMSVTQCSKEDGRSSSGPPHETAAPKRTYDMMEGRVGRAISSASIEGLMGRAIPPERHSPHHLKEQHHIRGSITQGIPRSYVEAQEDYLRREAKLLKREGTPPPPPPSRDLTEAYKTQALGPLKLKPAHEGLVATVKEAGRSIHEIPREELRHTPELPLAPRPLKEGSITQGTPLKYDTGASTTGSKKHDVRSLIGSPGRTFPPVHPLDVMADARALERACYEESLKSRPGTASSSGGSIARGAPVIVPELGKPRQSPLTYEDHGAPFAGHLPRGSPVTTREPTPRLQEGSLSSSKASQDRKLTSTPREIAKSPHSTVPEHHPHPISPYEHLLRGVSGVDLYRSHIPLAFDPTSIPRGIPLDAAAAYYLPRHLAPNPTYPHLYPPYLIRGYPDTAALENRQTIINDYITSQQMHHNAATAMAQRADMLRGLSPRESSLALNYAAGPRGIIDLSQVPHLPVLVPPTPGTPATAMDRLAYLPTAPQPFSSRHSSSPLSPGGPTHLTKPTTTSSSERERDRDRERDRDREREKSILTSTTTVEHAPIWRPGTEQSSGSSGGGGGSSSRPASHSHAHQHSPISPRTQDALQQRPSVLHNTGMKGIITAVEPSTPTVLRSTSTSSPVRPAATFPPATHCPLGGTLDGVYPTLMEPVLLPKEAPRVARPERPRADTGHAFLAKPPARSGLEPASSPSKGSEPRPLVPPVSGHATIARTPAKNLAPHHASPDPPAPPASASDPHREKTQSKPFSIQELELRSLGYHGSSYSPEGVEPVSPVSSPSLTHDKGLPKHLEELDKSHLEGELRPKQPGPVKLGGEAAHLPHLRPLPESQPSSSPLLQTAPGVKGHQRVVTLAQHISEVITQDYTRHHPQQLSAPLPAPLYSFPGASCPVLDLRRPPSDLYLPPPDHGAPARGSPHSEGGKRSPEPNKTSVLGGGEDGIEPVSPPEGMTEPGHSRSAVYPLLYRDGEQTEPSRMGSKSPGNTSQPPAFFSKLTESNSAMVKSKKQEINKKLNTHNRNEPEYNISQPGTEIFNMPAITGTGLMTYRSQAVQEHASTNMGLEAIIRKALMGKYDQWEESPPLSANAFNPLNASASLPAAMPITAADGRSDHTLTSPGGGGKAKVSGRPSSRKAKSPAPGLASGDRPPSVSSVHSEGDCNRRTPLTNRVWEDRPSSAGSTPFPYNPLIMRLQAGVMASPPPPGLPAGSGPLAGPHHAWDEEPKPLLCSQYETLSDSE
Chain of Histone deacetylase 2 (Q92769 whole entry, the tested form may be a part): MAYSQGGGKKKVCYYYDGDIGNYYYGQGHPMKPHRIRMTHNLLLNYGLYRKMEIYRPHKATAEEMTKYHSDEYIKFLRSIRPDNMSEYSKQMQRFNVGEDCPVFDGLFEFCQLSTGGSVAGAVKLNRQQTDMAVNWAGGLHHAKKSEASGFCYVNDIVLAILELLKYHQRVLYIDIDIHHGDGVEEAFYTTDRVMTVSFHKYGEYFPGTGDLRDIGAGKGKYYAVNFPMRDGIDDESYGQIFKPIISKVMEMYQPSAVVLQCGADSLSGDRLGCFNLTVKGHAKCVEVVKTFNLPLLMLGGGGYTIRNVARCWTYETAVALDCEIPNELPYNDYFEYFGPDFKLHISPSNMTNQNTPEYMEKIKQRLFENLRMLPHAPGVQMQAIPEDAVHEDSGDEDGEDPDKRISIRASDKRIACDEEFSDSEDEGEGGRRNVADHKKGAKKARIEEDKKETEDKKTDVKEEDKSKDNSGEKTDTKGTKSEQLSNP
Chain of Histone deacetylase 1 (Q13547 whole entry): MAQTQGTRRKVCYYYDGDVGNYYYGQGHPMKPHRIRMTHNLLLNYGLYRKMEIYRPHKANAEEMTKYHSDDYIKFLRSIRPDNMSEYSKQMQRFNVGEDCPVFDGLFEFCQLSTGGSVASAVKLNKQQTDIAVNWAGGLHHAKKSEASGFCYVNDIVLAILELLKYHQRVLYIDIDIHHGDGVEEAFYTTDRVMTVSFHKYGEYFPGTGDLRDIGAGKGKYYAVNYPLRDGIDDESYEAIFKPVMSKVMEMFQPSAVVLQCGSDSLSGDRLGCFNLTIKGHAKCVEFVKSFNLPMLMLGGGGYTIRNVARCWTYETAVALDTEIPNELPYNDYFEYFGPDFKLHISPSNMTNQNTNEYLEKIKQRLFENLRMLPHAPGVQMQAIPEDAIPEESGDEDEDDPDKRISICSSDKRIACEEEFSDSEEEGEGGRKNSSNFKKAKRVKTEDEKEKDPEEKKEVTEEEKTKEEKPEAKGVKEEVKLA

SMILES	IC50 (Histone deacetylase) [nM]	IC50 (Histone deacetylase 1) [nM]	IC50 (Histone deacetylase 2) [nM]	IC50 [1] [nM]	IC50 [2] [nM]	IC50 (Histone deacetylase 8) [nM]	GI50 (A549; Homo sapiens, A549, 96 h) [nM]	GI50 (HepG2; Homo sapiens, HepG2, 96 h) [nM]	GI50 (A549) [nM]	GI50 (HepG2) [nM]
O=C(CCCCNC(=O)c1cc(-c2ccc(F)cc2)[nH]n1)NO	644	1040	883	671	275	> 5000	> 100000	> 100000		
CCc1cc(-c2ccc(F)cc2)n(Cc2ccc(C(=O)NO)cc2)n1	1792	3610	1500	1840	69	> 5000	16700	7760		
O=C(CCCCCCNC(=O)c1cc(-c2ccc(F)cc2)[nH]n1)NO	43	79	40	35	22	2950	1980	23200		
O=C(NO)c1ccc(Cn2nc(-c3ccc(F)cc3)cc2Cc2ccccc2)cc1	1028	1880	763	619	326	> 5000				
O=C(CCCNC(=O)c1cc(-c2ccc(F)cc2)[nH]n1)NO	2603	3740	1830	1430	1060	> 5000	> 100000	88000		
Cc1cc(-c2ccc3c(c2)OCO3)nn1Cc1ccc(C(=O)NO)cc1	8	24	40	36	5	> 5000	28100	20800		
CCCc1cc(-c2ccc(F)cc2)n(Cc2ccc(C(=O)NO)cc2)n1	3827	> 5000	2880	1940	167	> 5000	16000	6660		
O=C(CCCCCCC(=O)Nc1ccccc1)NO [VORINOSTAT]									5020	22000
Cc1ccc(-c2cc(C(F)(F)F)nn2-c2ccc(C(=O)NO)cc2)cc1	1139	836	919	736	359	> 5000	> 100000	> 100000		
Cc1ccc(-c2cc(C)nn2Cc2ccc(C(=O)NO)cc2)cc1	22	694	76	53	29	> 5000	12400	13300		
Cc1ccc(-c2cc(C(F)(F)F)nn2CCc2ccc(C(=O)NO)cc2)cc1	1460	1070	635	816	540	> 5000	29300	24000		
O=C(NO)c1ccc(CNC(=O)c2cc(-c3ccc(F)cc3)[nH]n2)cc1	22	38	17	9	1	> 5000	20200	38100		
CCc1cc(-c2ccc(F)cc2)nn1Cc1ccc(C(=O)NO)cc1	165	487	391	228	35	> 5000	19200	16700		
Cc1ccc(-c2cc(C(F)(F)F)n(Cc3ccc(C(=O)NO)cc3)n2)cc1	33	110	47	21	16	> 5000	15500	8580		
O=C(CCCCCNC(=O)c1cc(-c2ccc(F)cc2)[nH]n1)NO	58	66	42	36	29	3710	7090	47600		
O=C(NO)c1ccc(Cn2nc(Cc3ccccc3)cc2-c2ccc(F)cc2)cc1	> 5000	> 5000	> 5000	> 5000	420	> 5000				
Cc1cc(-c2ccc3c(c2)OCO3)n(Cc2ccc(C(=O)NO)cc2)n1	16	430	135	92	36	> 5000	23200	16500		
Cc1ccc(-c2cc(C(F)(F)F)nn2-c2ccc(S(N)(=O)=O)cc2)cc1 [CELECOXIB]	1637	1190			643					
